# Laboratory results: article PMC3715055 (Science translational medicine, 2012)
# Legend:
# [1] = tested on: LNCaP human prostate cancer cells; test: Clonal survival assay, PSMA-positive LNCaP cells, 72-hour exposure; type: cell-based; details: human cancer cell lines (Fig. 3A: LNCaP)
# Procedure, shortened: (§1)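 Clonal survival assays used PSMA-negative TSU bladder and PSMA-positive LNCaP prostate cancer cells exposed to test compounds for 72 hours. IC50 was the concentration inhibiting proliferation by 50%. Assays were run in triplicate and reported as mean ± SE.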
# [2] = tested on: TSU cells; test: Intracellular free calcium in fura-2-loaded TSU cells; type: cell-based, human; details: PSMA-nonproducing TSU cells
# [3] = tested on: TSU human bladder cancer cells; test: Clonal survival assay, PSMA-negative TSU cells, 72-hour exposure; type: cell-based; details: human cancer cell lines (Fig. 3A: TSU)
# Procedure, shortened: as §1
# [4] = Biodistribution in MCF-7 tumor-bearing mice; type: in vivo, mouse
# [5] = target: T1, SERCA pump (Oryctolagus cuniculus, UniProt P04191); test: Intrinsic fluorescence binding competition on SERCA; details: intrinsic fluorescent studies
# [6] = target: T1, SERCA pump; test: SERCA pump assay with skeletal muscle microsomes; type: biochemical, rabbit; details: broken cell microsomal studies
# [7] = Biodistribution in CWR22R-H-bearing castrated mice; type: in vivo, mouse
# Procedure, shortened: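 Castrated mice carried CWR22R-H tumours started s.c. from 10 mg minced tumour in Matrigel. Five mice received one 56 mg/kg dose of test compound. Tumour, liver, kidney, skeletal muscle and brain were harvested 5 days later. Test compound and its PSMA cleavage products were measured in tissue by LC-MS. Tumour levels were compared with other tissues by Student's t test.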
# [8] = Pharmacokinetics in monkey toxicological studies; type: in vivo; details: serum, intravenous
# Procedure, shortened: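 Male and female monkeys received a single 1-hour treatment at 1 to 10 mg/kg. Serum levels of test compound were followed over 24 hours. Analysis was noncompartmental. Terminal half-life came from the terminal slope of a log-linear concentration–time plot.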
# [9] = target: Fc-PSMA (Homo sapiens, UniProt Q04609); test: PSMA prodrug hydrolysis with Fc-PSMA; type: biochemical; details: incubation with Fc-PSMA
# Procedure, shortened: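 Enzyme activity was confirmed beforehand by 3H-NAAG hydrolysis. Aliquots taken over time were analysed by HPLC with 0.1% TFA in water and acetonitrile, 40–100% B over 25 min. Products were identified by co-elution and confirmed by MS. Human plasma and other purified proteases at equimolar level were also tested.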
# [10] = GLP toxicology in cynomolgus monkey; type: in vivo
# Procedure, shortened: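 Toxicology was done in cynomolgus monkeys of both sexes at 10 mg/kg, with vehicle-treated controls. Necropsy was on day 33 and examined lymph nodes, spleen and thymus histologically. Splenic/body weight and thymus/body weight ratios were compared with vehicle animals, three per sex.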
# [11] = tested on: CWR22R-H human prostate cancer xenografts; test: CWR22R-H xenograft efficacy in castrated mice; type: in vivo, mouse; details: single 3-day course, 56 mg/kg × 3, out to ≥30 days
# Procedure, shortened: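 Castrated mice had CWR22R-H xenografts from s.c. minced tumour (10 mg) in Matrigel. Three consecutive daily i.v. doses of 56 mg/kg were given on days 0, 1 and 2. Tumour volume was followed for ≥30 days against untreated controls by Student's t test. Body weight was recorded.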
# [12] = Stability to hydrolysis in human plasma; type: in vitro ADME
# [13] = tested on: MDA-PCa2b human prostate cancer xenografts; test: MDA-PCa2b xenograft efficacy in intact mice; type: in vivo, mouse
# Procedure, shortened: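 Six-week-old male nude mice carried flank MDA-PCa2b tumours from 2 × 10^6 cells in Matrigel. Test compound was given i.v. at 56 mg/kg on 3 consecutive days. Tumour volume was followed for ≥30 days against untreated controls by Student's t test. Tumours harvested 4 days after the last dose had H&E staining and nuclear AR immunostaining with rabbit polyclonal anti-AR antibody.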
# [14] = tested on: other purified proteases; test: Hydrolysis by other purified proteases; type: biochemical; details: equimolar concentrations of other proteases
# [15] = Single-dose pharmacokinetics in BALB/c mice; type: in vivo, mouse; details: single dose of 67 mg/kg
# Procedure, shortened: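 Wild-type BALB/c mice received a single i.v. dose of 67 mg/kg. Groups of three mice were sampled at time points over 24 hours. Plasma test compound and its 12ADTβAsp cleavage product were quantified by LC-MS/MS. Analysis was noncompartmental, with a semilog regression trend line.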
# [16] = tested on: TSU human bladder cancer xenografts; test: TSU xenograft efficacy; type: in vivo, mouse; details: more intensive treatment schedule
# [17] = tested on: LNCaP cells; test: Growth inhibition of LNCaP cells with or without PSMA inhibitor PMPA; type: cell-based, human; details: 48-hour exposure, PMPA 10 μM
# [18] = Body weight of xenograft-bearing mice; type: in vivo, mouse; details: 56 mg/kg × 3, by 5 to 7 days after therapy, baseline by days 14 to 21
# [19] = Phase 1 clinical trial pharmacokinetics; type: in vivo, human
# Procedure, shortened: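 Eighteen advanced cancer patients in a phase 1 dose-escalation trial received a 1-hour i.v. infusion at 1.2 to 40 mg/m2. Serum concentrations were followed over 24 hours. Analysis was noncompartmental. AUC0–∞ used the linear trapezoidal method and t1/2 the log-linear terminal slope. Dose proportionality was assessed from AUC across doses.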
# [20] = tested on: LNCaP human prostate cancer xenografts; test: LNCaP xenograft efficacy in intact mice; type: in vivo, mouse; details: for treated-to-control tumor volume (T/C) ratio: maximally tolerated dose × 3
# Procedure, shortened: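 Six-week-old male nude mice were inoculated in the flank with 2 × 10^6 LNCaP cells in Matrigel. Test compound was given i.v. at 56 mg/kg on days 0, 1 and 2. The docetaxel comparator was dosed on days 0, 2 and 5. Tumour volume was followed for 30 days against untreated mice by Student's t test. T/C was the treated-to-control tumour volume ratio.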
# [21] = Dose-finding / maximum tolerated dose in mice; type: in vivo, mouse; details: for maximally tolerated dose: × 3 doses
# [22] = tested on: MCF-7 human breast cancer xenografts; test: MCF-7 xenograft efficacy in female nude mice; type: in vivo, mouse; details: for T/C ratio: day 21
# Procedure, shortened: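 Female nude mice with s.c. estrogen pellets carried flank tumours from 2 × 10^6 MCF-7 cells. Mice received one, two or three daily doses of 56 mg/kg test compound. Tumour volume and body weight were followed against untreated controls by Student's t test. Xenografts had histology 6 days after two doses. ER was stained with an ERα mAb. T/C was treated-to-control tumour volume.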
# [23] = GLP toxicology in rat; type: in vivo
# [24] = tested on: PC-3 human prostate cancer cells; test: Clonal survival of PC-3 cells after repeated exposure; type: cell-based; details: 11 cycles of repeat exposure and clonal expansion, 500 nM
# [25] = BALB/c mice; cited from earlier work
# [26] = MCF-7, 5 days after single dose of G202 56 mg/kg
# T1 sequence (P04191 whole entry): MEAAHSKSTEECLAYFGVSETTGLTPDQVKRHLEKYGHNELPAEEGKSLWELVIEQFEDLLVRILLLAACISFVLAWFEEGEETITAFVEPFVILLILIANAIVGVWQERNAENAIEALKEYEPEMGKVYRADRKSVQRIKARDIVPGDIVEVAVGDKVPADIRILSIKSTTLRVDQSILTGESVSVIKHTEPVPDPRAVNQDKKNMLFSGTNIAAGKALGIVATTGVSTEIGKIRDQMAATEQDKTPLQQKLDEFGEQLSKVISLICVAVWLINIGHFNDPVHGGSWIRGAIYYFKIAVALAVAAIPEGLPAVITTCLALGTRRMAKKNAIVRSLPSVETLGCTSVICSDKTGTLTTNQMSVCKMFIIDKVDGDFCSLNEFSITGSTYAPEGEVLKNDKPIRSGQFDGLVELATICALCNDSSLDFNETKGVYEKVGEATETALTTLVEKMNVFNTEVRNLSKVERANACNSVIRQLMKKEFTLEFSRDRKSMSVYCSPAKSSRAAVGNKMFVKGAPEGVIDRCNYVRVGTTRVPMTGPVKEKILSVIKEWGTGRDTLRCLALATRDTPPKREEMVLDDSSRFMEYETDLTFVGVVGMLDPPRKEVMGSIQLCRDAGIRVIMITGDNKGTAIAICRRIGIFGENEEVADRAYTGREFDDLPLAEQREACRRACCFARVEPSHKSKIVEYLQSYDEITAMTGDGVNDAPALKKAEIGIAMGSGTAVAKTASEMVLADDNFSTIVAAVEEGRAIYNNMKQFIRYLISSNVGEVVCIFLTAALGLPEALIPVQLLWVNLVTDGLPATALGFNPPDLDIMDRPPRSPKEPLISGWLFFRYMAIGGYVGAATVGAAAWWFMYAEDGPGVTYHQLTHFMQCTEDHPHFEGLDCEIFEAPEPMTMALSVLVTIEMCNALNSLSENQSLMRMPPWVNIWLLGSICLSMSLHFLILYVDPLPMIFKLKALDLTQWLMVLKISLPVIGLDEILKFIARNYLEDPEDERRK
# Sequence of Fc-PSMA (Q04609 44-750 limits assumed): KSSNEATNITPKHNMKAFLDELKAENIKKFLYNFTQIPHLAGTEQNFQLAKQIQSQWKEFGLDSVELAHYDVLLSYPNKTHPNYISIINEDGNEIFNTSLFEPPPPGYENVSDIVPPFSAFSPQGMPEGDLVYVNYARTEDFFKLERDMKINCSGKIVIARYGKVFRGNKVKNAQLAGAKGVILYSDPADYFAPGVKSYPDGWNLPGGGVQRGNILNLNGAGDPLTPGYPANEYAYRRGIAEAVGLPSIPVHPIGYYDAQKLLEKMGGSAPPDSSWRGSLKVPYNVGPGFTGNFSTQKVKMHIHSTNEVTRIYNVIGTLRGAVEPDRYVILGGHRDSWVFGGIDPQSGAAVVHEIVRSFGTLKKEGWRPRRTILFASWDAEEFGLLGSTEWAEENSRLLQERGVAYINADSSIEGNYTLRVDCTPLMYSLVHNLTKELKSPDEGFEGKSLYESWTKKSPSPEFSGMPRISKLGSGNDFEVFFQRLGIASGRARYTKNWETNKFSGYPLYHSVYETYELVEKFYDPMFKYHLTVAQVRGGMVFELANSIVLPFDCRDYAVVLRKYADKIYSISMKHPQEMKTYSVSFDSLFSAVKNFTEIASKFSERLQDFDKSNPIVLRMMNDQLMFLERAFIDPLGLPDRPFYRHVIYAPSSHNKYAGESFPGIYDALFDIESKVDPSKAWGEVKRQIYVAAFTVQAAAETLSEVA
structure (smiles),measurement,setting,value
C/C=C(/C)C(=O)O[C@H]1C(C)=C2[C@H]([C@@H]1OC(=O)CCCCCCC)[C@@](C)(OC(C)=O)C[C@H](OC(=O)CCCCCCCCCCCNC(=O)C[C@H](N)C(=O)O)[C@@]1(O)[C@H]2OC(=O)[C@@]1(C)O [12ADTβAsp],cytotoxic potency compared with TG,[1],comparable to those of TG
same,maximal elevation in intracellular Ca2+,[2]; 200 nM,up to 400 nM
same,cytotoxic potency compared with TG,[3],comparable to those of TG
same,fold higher amount in tumors than in kidney,[4]; [26],3.5 fold
same,fold higher amount in tumors than in skeletal muscle,[4]; [26],1.6 fold
same,tumor concentration relative to that in CWR22R-H xenografts,[4]; MCF-7 versus CWR22R-H,1/10
same,binding competition with cyclopiazonic acid (CPA),[5],competitively affect the binding of each other
same,potency at inhibiting the SERCA pump compared with TG,[6],as potent at inhibiting the SERCA pump in broken cell microsomal studies as was TG
same,accumulation in tumor tissue,"[7]; 5 days after single dose of G202 56 mg/kg, CWR22R-H tumor",micromolar levels
same,fold higher amount in tumor tissue compared to normal brain,"[7]; CWR22R-H, after G202 56 mg/kg",354 fold
same,fold higher amount in tumor tissue compared to normal kidney,"[7]; CWR22R-H, after G202 56 mg/kg",15 fold
"C/C=C(/C)C(=O)O[C@H]1C(C)=C2[C@H]([C@@H]1OC(=O)CCCCCCC)[C@@](C)(OC(C)=O)C[C@H](OC(=O)CCCCCCCCCCCNC(=O)C[C@H](N)C(=O)N[C@@H](CCC(=O)N[C@@H](CCC(=O)N[C@@H](CCC(=O)N[C@@H](CCC(=O)O)C(=O)O)C(=O)O)C(=O)O)C(=O)O)[C@@]1(O)[C@H]2OC(=O)[C@@]1(C)O [G202, 12ADTβAsp-GluγGluγGluγGlu]",half-life,[8],9.7 h
same,hydrolysis by PSMA,[9],efficiently hydrolyzed by PSMA
same,animals with lymphoid depletion of lymph nodes,[10]; 10 mg/kg,five of six
same,animals with lymphoid depletion of spleen,[10]; 10 mg/kg,five of six
same,increase of splenic ratio,"[10]; female monkeys, 10 mg/kg",25%
same,decrease of splenic/body weight ratio versus vehicle,"[10]; male monkeys, 10 mg/kg",44%
same,decrease of thymus/body weight ratio versus vehicle,"[10]; male monkeys, 10 mg/kg",67%
same,bone marrow toxicity,[10]; monkey toxicology studies,no bone marrow toxicity
same,brain pathology,"[10]; six monkeys, three consecutive doses of 10 mg/kg",within normal limits
same,antitumor effect,[11],Significant antitumor effects
same,increase in intracellular calcium,[2]; 5 mM (25-fold higher concentration),no appreciable increase in intracellular calcium
same,stability to hydrolysis in human plasma,[12],completely stable to hydrolysis in human plasma
same,androgen receptor (AR) expression in tumors,[13]; 4 days after 56 mg/kg × 3,marked down-regulation of AR expression
same,antitumor effect,"[13]; single 3-day course, 56 mg/kg × 3, out to ≥30 days",Significant antitumor effects
same,hydrolysis by other purified proteases,[14],not appreciably hydrolyzed
same,fraction of dose converted in the circulation to 12ADTβAsp,[15],Less than 1%
same,T/C ratio at 3 weeks after treatment,[16],0.32
same,growth inhibition of LNCaP cells on addition of PMPA,[17],could be blocked
same,maximum body weight loss,[18],about 15%
same,predicted increase of AUC for a doubling in dose,"[19]; first six dose cohorts, 1.2 to 40 mg/m^2",2.23 fold
same,terminal half-life in patients relative to monkey,[19]; human versus monkey,~1.5 fold
same,half-life,"[19]; human, serum, intravenous",15.1 h
same,treated-to-control tumor volume (T/C) ratio,[20],0.15
same,average regression of xenografts,"[20]; single 3-day course, 56 mg/kg × 3, over a 30-day period",~50%
same,bone marrow toxicity,[21]; mouse toxicology studies,no bone marrow toxicity
same,MTD,"[21]; mouse, in vivo, iv",112 mg/kg
same,mortality of treated animals,[21]; up to three consecutive daily doses of 56 mg/kg (1 μmol/dose),< 10%
same,maximally tolerated single intravenous dose,[21]; wild-type mice,2 μmol/dose
same,TG molar equivalents deliverable systemically compared to TG alone,[21]; without significant host toxicity,> 150 fold
same,maximally tolerated dose,[21],1.0 µmol
same,T/C ratio at 3 weeks after treatment,[22]; MCF-7,0.05
same,effect on tumor growth,[22]; single dose 56 mg/kg on 1 day,tumor growth delay
same,T/C ratio,[22]; three consecutive doses of 56 mg/kg,0.06 ± 0.005
same,T/C ratio,[22]; two consecutive doses of 56 mg/kg,0.05 ± 0.006
same,effect on tumor growth,"[22]; two daily doses of 56 mg/kg, out to 30 days, all treated animals",sustained tumor regression
same,estrogen receptor (ER) expression in tumors,"[22]; two doses of 56 mg/kg, nadir 3 days after the last dose",down-regulation of the estrogen receptor
same,amount detected in the brain,[7]; mouse biodistribution studies,low amounts
same,brain pathology,[23]; rat pathological studies,lack of toxicity to the brain
same,renal toxicity,[23]; rat toxicological studies,transient reversible renal toxicity
same,bone marrow toxicity,[23]; rat toxicology studies,no bone marrow toxicity
"C/C=C(/C)C(=O)O[C@H]1C(C)=C2[C@H]([C@@H]1OC(=O)CCCCCCC)[C@@](C)(OC(C)=O)C[C@H](OC(=O)CCC)[C@@]1(O)[C@H]2OC(=O)[C@@]1(C)O [TG, thapsigargin]",clonal survival after repeated exposure,[24],no change in clonal survival
same,lethal dose for 100% of the test population (LD100),[25],0.2 mg/kg
"CC(=O)O[C@@]12CO[C@@H]1C[C@H](O)[C@@]1(C)C(=O)[C@H](O)C3=C(C)[C@@H](OC(=O)[C@H](O)[C@@H](NC(=O)OC(C)(C)C)c4ccccc4)C[C@@](O)([C@@H](OC(=O)c4ccccc4)[C@H]21)C3(C)C [docetaxel, reference compound]",treated-to-control tumor volume (T/C) ratio,[20],0.63
same,maximally tolerated dose,[21],0.39 µmol
